AHR act: AHR activators, primary screen, cell-based, luminescence, luciferase reporter, human; AHR-responsive luciferase reporter cells; activation, % at 5 µM; actives 2.5% (n = 320,000); in the data active means activation above about 47%;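 further: 0% = vehicle wells and 100% = reference agonist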
TbMetRS inhib: T. brucei MetRS inhibitors, primary screen, biochemical, luminescence | methionyl-tRNA synthetase (Trypanosoma brucei brucei) | purified T. brucei MetRS, ATP depletion, Kinase-Glo luminescence | inhibition, % at 11.9 µM | actives 0.4% (n = 360,000);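 active means inhibition above a per-plate cutoff of the control wells' mean inhibition plus 3 SD, cut at about 5.5% in these data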;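 further: 0% = DMSO wells median and 100% = median of wells with control inhibitor compound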
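Measured by: Kinase-Glo luciferase luminescence reporting remaining unconsumed ATP. Material: purified T. brucei MetRS enzyme. Doses: 11.9 µM compound single dose, 0.9% DMSO. Medium: HEPES buffer containing pyrophosphatase, BSA, spermine, DTT. Times: 15 min preincubation, 2 h reaction, all 25 °C. Reagent: methionine, ATP and bulk E. coli tRNA.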
bovine MsrA act: bovine MsrA enzyme activators, primary screen, biochemical, absorbance, HTS. Methionine sulfoxide reductase A (Bos taurus). purified bovine MsrA, absorbance read-out. activation, % at 10.6 µM. AID 602163, 2012. actives 0.3% (n = 360,000); in the data active means activation above about 7.5%;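 further: 0% = vehicle and 100% = reference activator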
m5-HT2A agonist: mouse Htr2a agonists via beta-arrestin recruitment, primary screen, cell-based, luminescence. 5-hydroxytryptamine receptor 2A (Mus musculus), P35363. CHO-K1 mHTR2A beta-arrestin complementation; percent of 30 µM serotonin response. activation, % at 7.6 µM. actives 0.66% (n = 360,000). AID 624169, 2012;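 active means activation above a run cutoff, the mean activation of all tested compounds plus 3 SD, cut at about 14% in these data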;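 further: 0% = plate median of compound wells and 100% = 30 µM serotonin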
Target sequence (P35363 whole entry, looked up): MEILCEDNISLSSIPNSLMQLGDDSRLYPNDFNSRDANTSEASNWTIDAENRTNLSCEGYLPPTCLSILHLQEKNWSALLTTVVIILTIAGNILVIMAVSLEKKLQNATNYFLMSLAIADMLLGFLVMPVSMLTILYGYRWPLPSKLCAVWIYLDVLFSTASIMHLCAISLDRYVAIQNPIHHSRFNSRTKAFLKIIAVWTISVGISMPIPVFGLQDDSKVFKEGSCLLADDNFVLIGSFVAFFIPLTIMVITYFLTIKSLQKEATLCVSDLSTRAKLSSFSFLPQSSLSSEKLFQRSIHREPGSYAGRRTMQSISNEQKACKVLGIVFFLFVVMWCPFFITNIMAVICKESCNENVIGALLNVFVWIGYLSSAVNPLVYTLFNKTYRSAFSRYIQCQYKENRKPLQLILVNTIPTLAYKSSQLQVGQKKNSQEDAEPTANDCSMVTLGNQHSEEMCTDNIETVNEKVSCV
AI-2 QS modul: Vibrio harveyi AI-2 quorum sensing modulators, primary screen, JMH597 strain, luminescence/OD600 ratio | Vibrio harveyi JMH597 AI-2 luminescence/OD600 ratio, 9 h; hits give low values; strain lacks LuxN and CqsS sensors; 0 = neutral-control median | activity change, % at 7.5 µM | actives 0.4% (n = 300,000) | AID 2094, 2009; in the data active means activity change below about -75%, passing the limit was not always enough;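 further: luminescence divided by OD600 gain over 9 h not by final OD600 alone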
MsrA inh: bovine MsrA enzyme inhibitors, primary screen, biochemical, absorbance, HTS; inhibition, % at 15.5 µM; actives 0.75% (n = 360,000); Methionine sulfoxide reductase A (Bos taurus); purified bovine MsrA, absorbance read-out; in the data active means inhibition above about 4.5%;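 further: 0% = vehicle wells with enzyme and 100% = reference inhibitor wells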
MsrA activ conf: bovine MsrA activators, retest, confirmation, biochemical, absorbance, HTS; activation, % at 10.6 µM; shares compounds with bovine MsrA act; purified bovine MsrA, absorbance read-out; actives 12% (n = 1,000); in the data active means activation above about 4%;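 further: enzyme coupled to thioredoxin and thioredoxin reductase with NADPH; 0% = vehicle wells and 100% = reference activator wells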
Active calls of the source: *. A selection: hits, their analogues and other compounds. The true share with any hit is near 4.4%.

COc1ccc([C@H]2CC(=O)C=C(c3cccc(OC)c3)C2)cc1 was read as AHR act -1, TbMetRS inhib -1, bovine MsrA act -1, m5-HT2A agonist -1 and MsrA inh 1.
`COc1ccc(S(=O)(=O)N2CCN(C(=S)NC3CCCCC3)CC2)cc1` gave AHR act 0, TbMetRS inhib -1, bovine MsrA act 8.0*, m5-HT2A agonist 2, AI-2 QS modul 16, MsrA inh 0 and MsrA activ conf -3.
For CCOC(=O)c1cnc2nc(COc3ccccc3)[nH]n2c1=O the results were AHR act 0, TbMetRS inhib 0, bovine MsrA act 12*, m5-HT2A agonist 1, AI-2 QS modul 10, MsrA inh -1 and MsrA activ conf -3.
`CC1CC(C(F)(F)F)n2ncnc2N1` (stereo not drawn) gave AHR act -3, TbMetRS inhib 0, bovine MsrA act 9.2*, m5-HT2A agonist -1, AI-2 QS modul 15, MsrA inh 0 and MsrA activ conf 1.
COc1cc(NC(=O)c2cc(-c3cc(F)ccc3OC(C)C)n[nH]2)cc(OC)c1OC was read as TbMetRS inhib 0, bovine MsrA act 9.4*, m5-HT2A agonist -8, MsrA inh 0 and MsrA activ conf -1.
Cc1cccc(C)c1-n1nnnc1-c1nc2cc(Br)ccc2[nH]c1=O was read as TbMetRS inhib 4, bovine MsrA act 8.0*, m5-HT2A agonist -3, MsrA inh -1 and MsrA activ conf 2.
`Oc1c(Cl)cc(Oc2cc(Cl)c(O)c(CN3CCOCC3)c2)cc1CN1CCOCC1` gave TbMetRS inhib 0, bovine MsrA act 8.7*, m5-HT2A agonist -1, MsrA inh 0 and MsrA activ conf -1.
Nc1ccn([C@@H]2O[C@H](C(=O)N[C@H](Cc3ccccc3)C(=O)Nc3ccc4scnc4c3)[C@@H](O)[C@H]2O)c(=O)n1 was read as MsrA inh 1.
`O=C(NC1CC1)C1=C[C@@H](c2ccc(C(F)(F)F)cc2)C[C@@H](OCc2ccc(CO)cc2)O1` gave AHR act 24, TbMetRS inhib -1, bovine MsrA act 8.1*, m5-HT2A agonist -7, AI-2 QS modul 9, MsrA inh 1 and MsrA activ conf 3.
O=C(C(=O)N1CCCC1)c1c[nH]c2ccccc12 was read as AHR act 11, TbMetRS inhib 1, bovine MsrA act 3, m5-HT2A agonist 1, AI-2 QS modul 10 and MsrA inh 1.
COC1=CC(=O)c2nc(Cl)ccc2C1=O was read as TbMetRS inhib 4, bovine MsrA act 12*, m5-HT2A agonist -1, MsrA inh 0 and MsrA activ conf 7.5*.
Screening Nn1c(SCC(=O)NC2CCCc3ccccc32)nnc1-c1cccs1 (stereo not drawn) returned AHR act 3, TbMetRS inhib -1, bovine MsrA act 8.7*, m5-HT2A agonist -5, AI-2 QS modul 14, MsrA inh 1 and MsrA activ conf 0.
For O=C(O)CCC(=O)NNC(=O)CCC(=O)Nc1ccccc1 the results were AHR act 2, TbMetRS inhib -1, bovine MsrA act -4, m5-HT2A agonist 3, AI-2 QS modul 3 and MsrA inh -1.
CC(=O)Nc1ccc(Nc2nc3ccccc3nc2NS(=O)(=O)c2ccc(Cl)c([N+](=O)[O-])c2)cc1 was read as TbMetRS inhib 0, bovine MsrA act -4, m5-HT2A agonist 1 and MsrA inh 0.
For N#Cc1ccc(OCC(=O)N2CCN(C(=O)c3ccco3)CC2)cc1 the results were AHR act 0, TbMetRS inhib 0, bovine MsrA act -4, m5-HT2A agonist 2 and MsrA inh -1.

Bioassay records (PubChem BioAssay)
